ChEMBL document CHEMBL1148438, “Discovery of a new family of inhibitors of human cytomegalovirus (HCMV) based upon lipophilic alkyl furano pyrimidine dideoxy nucleosides: action via a novel non-nucleosidic mechanism” (J Med Chem, 2004)

Experiments:
HEL [1] = experiment: Cytostatic concentration required to inhibit HEL cell proliferation measured at day 4; assay type: functional; settings: Homo sapiens, 96 h
How it was run: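 Growing, subconfluent HEL cells were exposed to different compound concentrations, then trypsinized and counted with a Coulter counter. The 50% value was the concentration reducing cell number by 50% relative to untreated cells.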

HEL [2] = experiment: Minimal cytotoxic concentration required to cause a microscopically visible alteration of HEL cell morphology as measured at day 7 postinfection; assay type: functional; settings: Homo sapiens, 168 h
How it was run: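 MCC was assessed within the antiviral assay on confluent HEL monolayers exposed to varying compound concentrations. It was taken at day 7 as the lowest concentration giving microscopically visible cytotoxicity (altered morphology).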

HEL [3] = experiment: Effective concentration required to inhibit HCMV Davis strain-induced cytopathicity in human embryonic lung (HEL) fibroblast cell cultures at day 7 of postinfection; assay type: functional, cell-based; settings: 168 h
How it was run: (§1)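 Confluent HEL fibroblast monolayers were infected with 100 PFU of HCMV per well and adsorbed for 1-2 h. Residual virus was removed, and cells were kept in MEM with 2% inactivated FCS, 1% L-glutamine and 0.3% sodium bicarbonate plus varying compound concentrations. Cytopathicity was scored at day 7, and EC50 was the concentration reducing virus-induced CPE by 50% versus untreated control.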

HEL [4] = experiment: Effective concentration required to inhibit HCMV AD169 strain-induced cytopathicity in human embryonic lung (HEL) fibroblast cell cultures at day 7 of postinfection; assay type: functional, cell-based; settings: 168 h; how it was run: as §1

Compound	CC50 (HEL [1]) [µM]	MCC (HEL [2]) [µM]	EC50 (HEL [3]) [µM]	EC50 (HEL [4]) [µM]
CCCCCCCCc1cc2cn(C3CCC(CO)O3)c(=O)nc2o1 (stereo not drawn)	112	20	3	2.5
CCCCCCCCCc1cc2cn(C3CCC(CO)O3)c(=O)nc2o1 (stereo not drawn)	> 200	58	1.3	1.2
CCCCCCCCCCc1cc2cn(C3CCC(CO)O3)c(=O)nc2o1 (stereo not drawn)	> 200	> 20	3.2	2.6
Nc1ccn(C[C@@H](CO)OCP(=O)(O)O)c(=O)n1 [CIDOFOVIR]	158	> 150		
CCCCCCCCCCCc1cc2cn(C3CCC(CO)O3)c(=O)nc2o1 (stereo not drawn)	> 200	50	1.2	1.4
Nc1nc2c(ncn2COC(CO)CO)c(=O)[nH]1 [GANCICLOVIR]	> 150	> 150	3.9	2.7
CCCCCCc1cc2cn(C3CCC(CO)O3)c(=O)nc2o1 (stereo not drawn)	143	200	> 50	32
O=C(O)P(=O)(O)O [FOSCARNET]	500	> 400	62	53
CCCCCCCCCCCCc1cc2cn(C3CCC(CO)O3)c(=O)nc2o1 (stereo not drawn)	> 200	200	5	3.7
CCCCCCCCCCCCCCc1cc2cn(C3CCC(CO)O3)c(=O)nc2o1 (stereo not drawn)	> 200	200	40	25
